According to ChEMBL document CHEMBL2424622, “Development of amino-pyrimidine inhibitors of c-Jun N-terminal kinase (JNK): kinase profiling guided optimization of a 1,2,3-benzotriazole lead” (Bioorg Med Chem Lett, 2013):

Assays:
[1] = target: Mitogen-activated protein kinase kinase kinase 11 (Homo sapiens) (UniProt Q16584); test: Competitive binding affinity to MLK3 (unknown origin) at 10 uM in presence of ATP relative to control
[2] = target: T1, Non-receptor tyrosine-protein kinase TNK1 (Homo sapiens) (UniProt Q13470); test: Competitive binding affinity to TNK1 (unknown origin) at 10 uM in presence of ATP relative to control
T1 sequence (whole entry): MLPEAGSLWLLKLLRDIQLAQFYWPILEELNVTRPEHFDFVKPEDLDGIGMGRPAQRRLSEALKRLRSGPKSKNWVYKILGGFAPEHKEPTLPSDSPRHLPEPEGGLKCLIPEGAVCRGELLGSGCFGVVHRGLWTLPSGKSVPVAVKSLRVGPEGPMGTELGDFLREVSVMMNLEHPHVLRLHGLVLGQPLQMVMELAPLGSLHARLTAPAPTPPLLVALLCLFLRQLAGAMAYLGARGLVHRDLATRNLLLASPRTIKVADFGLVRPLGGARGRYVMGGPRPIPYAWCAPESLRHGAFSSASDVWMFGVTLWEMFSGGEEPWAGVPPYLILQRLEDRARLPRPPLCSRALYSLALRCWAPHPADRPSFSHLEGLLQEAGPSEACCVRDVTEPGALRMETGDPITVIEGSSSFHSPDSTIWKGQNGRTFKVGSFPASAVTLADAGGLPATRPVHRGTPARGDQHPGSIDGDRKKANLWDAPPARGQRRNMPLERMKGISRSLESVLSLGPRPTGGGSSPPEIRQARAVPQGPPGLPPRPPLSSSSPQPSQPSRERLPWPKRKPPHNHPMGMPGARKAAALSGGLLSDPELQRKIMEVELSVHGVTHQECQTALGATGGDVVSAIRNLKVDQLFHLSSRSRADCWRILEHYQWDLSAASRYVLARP

[3] = test system: Epidermal growth factor receptor (Homo sapiens), P00533 [L858R]; test: Competitive binding affinity to EGFR L858R mutant (unknown origin) at 10 uM in presence of ATP relative to control
Procedure, shortened: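 In vitro ATP-site competition binding assay, part of profiling against a diverse panel of 128 kinases. Each compound was tested at a single concentration of 10 µM. Kinome selectivity was summarized as S15 selectivity scores.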

[4] = target: T2, Serine/threonine-protein kinase LATS2 (Homo sapiens) (UniProt Q9NRM7); test: Competitive binding affinity to LATS2 (unknown origin) at 10 uM in presence of ATP relative to control
T2 sequence (whole entry): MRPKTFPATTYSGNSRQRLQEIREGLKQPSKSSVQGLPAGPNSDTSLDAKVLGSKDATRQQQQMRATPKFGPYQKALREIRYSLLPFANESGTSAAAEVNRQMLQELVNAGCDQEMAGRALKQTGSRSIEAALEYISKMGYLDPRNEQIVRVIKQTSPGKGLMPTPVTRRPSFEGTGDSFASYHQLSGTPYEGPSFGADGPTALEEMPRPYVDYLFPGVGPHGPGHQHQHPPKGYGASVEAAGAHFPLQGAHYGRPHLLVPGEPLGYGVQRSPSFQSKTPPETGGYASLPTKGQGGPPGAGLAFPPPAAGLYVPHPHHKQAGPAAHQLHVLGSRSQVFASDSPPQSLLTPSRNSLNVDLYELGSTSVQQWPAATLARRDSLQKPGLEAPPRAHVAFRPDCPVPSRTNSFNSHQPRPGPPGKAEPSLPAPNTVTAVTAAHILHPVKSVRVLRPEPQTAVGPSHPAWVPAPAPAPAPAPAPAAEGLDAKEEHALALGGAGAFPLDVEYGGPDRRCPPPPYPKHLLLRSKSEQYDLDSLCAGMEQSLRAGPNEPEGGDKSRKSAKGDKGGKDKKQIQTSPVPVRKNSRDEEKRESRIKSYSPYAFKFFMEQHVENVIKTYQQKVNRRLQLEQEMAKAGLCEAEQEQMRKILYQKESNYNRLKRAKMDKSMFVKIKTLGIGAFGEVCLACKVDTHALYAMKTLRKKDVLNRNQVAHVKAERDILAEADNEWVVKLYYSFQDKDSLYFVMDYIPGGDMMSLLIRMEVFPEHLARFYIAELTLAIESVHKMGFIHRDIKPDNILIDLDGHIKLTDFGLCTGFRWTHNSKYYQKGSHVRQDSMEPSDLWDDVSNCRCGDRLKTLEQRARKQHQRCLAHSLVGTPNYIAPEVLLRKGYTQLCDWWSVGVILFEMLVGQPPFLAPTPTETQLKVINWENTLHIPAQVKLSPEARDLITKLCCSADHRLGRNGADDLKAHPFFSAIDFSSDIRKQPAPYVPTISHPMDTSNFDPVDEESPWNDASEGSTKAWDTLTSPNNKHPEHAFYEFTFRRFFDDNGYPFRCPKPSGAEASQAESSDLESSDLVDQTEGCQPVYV

[5] = target: T3, Cyclin-dependent kinase 11A (Homo sapiens) (UniProt Q9UQ88); test: Competitive binding affinity to CDC2L2 (unknown origin) at 10 uM in presence of ATP relative to control
T3 sequence (whole entry): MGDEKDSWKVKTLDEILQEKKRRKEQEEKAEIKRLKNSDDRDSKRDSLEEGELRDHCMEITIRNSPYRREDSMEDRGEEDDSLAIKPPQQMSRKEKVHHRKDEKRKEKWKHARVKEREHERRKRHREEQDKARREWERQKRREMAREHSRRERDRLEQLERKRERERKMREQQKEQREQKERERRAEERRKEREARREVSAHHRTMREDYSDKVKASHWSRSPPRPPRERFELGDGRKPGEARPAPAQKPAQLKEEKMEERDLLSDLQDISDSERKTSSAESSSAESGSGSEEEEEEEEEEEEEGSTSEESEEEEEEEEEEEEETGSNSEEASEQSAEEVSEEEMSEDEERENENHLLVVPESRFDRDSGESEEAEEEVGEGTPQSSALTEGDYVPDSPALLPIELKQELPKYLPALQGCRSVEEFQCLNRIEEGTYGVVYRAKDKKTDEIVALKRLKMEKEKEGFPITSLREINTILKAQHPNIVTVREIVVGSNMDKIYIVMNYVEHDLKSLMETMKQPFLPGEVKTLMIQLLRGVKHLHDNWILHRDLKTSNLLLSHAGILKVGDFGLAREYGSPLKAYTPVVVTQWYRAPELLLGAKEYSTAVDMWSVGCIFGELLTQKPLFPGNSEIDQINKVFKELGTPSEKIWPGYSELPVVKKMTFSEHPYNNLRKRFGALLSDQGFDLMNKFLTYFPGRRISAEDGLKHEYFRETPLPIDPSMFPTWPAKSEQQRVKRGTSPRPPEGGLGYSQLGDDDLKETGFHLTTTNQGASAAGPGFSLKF
Procedure, shortened: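 In vitro ATP-site competition binding format, run as one member of a diverse 128-kinase profiling panel. Each compound was tested at a single concentration across the whole panel.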

[6] = target: Cyclin-dependent kinase 7 (Homo sapiens, UniProt P50613); test: Competitive binding affinity to CDK7 (unknown origin) at 10 uM in presence of ATP relative to control
Chain of Cyclin-dependent kinase 7 (P50613 whole entry): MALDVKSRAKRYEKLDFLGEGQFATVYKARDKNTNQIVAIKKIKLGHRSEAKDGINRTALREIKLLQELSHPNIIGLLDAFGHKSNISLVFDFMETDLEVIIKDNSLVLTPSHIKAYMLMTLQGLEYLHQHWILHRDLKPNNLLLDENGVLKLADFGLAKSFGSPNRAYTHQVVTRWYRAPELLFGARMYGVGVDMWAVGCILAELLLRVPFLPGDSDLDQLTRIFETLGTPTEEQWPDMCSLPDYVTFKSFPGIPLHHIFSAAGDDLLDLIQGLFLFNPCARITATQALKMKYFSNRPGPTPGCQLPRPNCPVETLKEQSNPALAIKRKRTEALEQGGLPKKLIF

Chain of Mitogen-activated protein kinase kinase kinase 11 (Homo sapiens) (Q16584 whole entry, looked up): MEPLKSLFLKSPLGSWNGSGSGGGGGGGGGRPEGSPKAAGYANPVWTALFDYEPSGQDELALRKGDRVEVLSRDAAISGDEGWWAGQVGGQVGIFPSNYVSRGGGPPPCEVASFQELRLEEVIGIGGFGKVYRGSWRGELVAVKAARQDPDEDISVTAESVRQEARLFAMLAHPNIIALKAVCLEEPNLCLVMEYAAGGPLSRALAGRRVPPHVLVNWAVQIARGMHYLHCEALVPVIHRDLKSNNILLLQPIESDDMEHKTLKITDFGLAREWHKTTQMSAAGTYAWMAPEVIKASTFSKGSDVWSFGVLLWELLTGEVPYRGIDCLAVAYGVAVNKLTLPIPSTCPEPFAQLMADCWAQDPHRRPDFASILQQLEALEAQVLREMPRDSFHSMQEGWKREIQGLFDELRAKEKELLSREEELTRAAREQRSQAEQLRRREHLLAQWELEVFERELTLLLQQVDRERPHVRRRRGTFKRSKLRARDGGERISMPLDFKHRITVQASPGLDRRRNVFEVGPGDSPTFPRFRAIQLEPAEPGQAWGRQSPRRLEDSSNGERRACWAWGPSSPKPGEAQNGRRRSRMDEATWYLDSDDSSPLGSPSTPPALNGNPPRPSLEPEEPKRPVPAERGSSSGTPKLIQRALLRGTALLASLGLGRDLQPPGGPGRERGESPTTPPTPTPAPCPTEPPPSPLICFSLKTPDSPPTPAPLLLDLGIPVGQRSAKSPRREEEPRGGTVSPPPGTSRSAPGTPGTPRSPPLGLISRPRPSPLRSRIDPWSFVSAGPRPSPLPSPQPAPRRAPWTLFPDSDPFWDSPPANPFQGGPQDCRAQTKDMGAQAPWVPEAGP
Chain of Epidermal growth factor receptor (Homo sapiens), P00533 [L858R] (P00533 whole entry L858R): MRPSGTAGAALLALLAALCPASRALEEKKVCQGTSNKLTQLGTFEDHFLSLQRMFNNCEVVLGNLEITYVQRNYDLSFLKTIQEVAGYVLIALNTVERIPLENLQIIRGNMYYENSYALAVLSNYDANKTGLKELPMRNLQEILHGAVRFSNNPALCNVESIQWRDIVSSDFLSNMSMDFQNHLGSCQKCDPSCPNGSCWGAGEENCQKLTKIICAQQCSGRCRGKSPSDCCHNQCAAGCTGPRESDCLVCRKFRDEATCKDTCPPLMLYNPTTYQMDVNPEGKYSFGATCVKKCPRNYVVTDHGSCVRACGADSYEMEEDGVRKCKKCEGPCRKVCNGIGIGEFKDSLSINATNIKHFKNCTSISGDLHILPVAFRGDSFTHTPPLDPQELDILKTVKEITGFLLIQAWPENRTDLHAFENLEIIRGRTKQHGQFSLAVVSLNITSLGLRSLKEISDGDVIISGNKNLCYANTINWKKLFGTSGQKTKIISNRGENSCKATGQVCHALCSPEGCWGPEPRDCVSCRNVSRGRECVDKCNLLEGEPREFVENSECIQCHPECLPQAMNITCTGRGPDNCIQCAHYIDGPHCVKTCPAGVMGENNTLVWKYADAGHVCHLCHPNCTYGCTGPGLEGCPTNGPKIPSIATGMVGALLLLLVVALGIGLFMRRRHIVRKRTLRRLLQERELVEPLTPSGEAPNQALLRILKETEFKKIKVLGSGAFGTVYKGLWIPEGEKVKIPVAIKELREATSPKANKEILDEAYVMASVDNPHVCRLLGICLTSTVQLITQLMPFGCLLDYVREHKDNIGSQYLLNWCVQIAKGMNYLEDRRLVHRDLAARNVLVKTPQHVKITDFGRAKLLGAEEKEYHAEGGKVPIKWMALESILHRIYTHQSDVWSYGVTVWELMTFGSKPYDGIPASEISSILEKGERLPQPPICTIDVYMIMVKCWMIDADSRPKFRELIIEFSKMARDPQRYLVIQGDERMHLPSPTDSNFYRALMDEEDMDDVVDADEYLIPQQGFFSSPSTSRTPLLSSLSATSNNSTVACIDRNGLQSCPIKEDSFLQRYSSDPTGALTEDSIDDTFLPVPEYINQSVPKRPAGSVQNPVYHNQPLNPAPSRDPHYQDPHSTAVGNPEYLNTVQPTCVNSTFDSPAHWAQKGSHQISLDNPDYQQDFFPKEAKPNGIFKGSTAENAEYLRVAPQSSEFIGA

SMILES	inhibition [1]	inhibition [2]	inhibition [3]	inhibition [4]	inhibition [5]	inhibition [6]
O[C@H]1CC[C@H](Nc2nccc(-n3ccc4ccccc43)n2)CC1	< 50%	< 50%	< 50%	< 50%	95%	83%
CS(=O)(=O)CCCOc1cccc2c1ccn2-c1ccnc(N[C@H]2CC[C@H](C(=O)N3CCC(O)CC3)CC2)n1	–	–	–	–	> 85%	> 85%

More lines, now with the values ahead:

inhibition [1]	inhibition [2]	inhibition [3]	inhibition [4]	inhibition [5]	inhibition [6]	SMILES
88%	81%	< 50%	–	–	–	O[C@H]1CC[C@H](Nc2nccc(-c3n[nH]c4ccccc34)n2)CC1
< 50%	< 50%	< 50%	< 50%	100%	92%	O[C@H]1CC[C@H](Nc2nccc(-n3nnc4ccccc43)n2)CC1
< 50%	< 50%	< 50%	< 50%	97%	81%	O[C@H]1CC[C@H](Nc2nccc(-n3ncc4ccccc43)n2)CC1
